Data: PubChem BioAssay AID1381 (University of Pittsburgh Molecular Library Screening Center, 2008)
The whole screen tested about 220,000 compounds, of which about 1,000 (0.45%) were called active. This is one part of a sample in which actives are shown more often than they occur.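 How the source made its calls: active means plate z-score of nuclear minus cytoplasmic receptor signal below a set negative limit, without overly bright fluorescence or cell loss (cut at about -3.5 in these data, passing the limit was not always enough); inactive means the rest, inconclusive results apart.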

Experiment: inhibitors of GR-EGFP nuclear translocation, primary screen, dynein cargo transport inhibitor project, imaging, high-content, 3617.4 mouse cells (AID 1381)
Conditions: stimulated with dexamethasone, 1 µM
In short: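 Buffer or medium: tet-free, stripped-serum medium; reagent: dexamethasone at 1.0 µM final, 30 min; incubation: 48 h induction, 1 h compound, 30 min dex at 37 °C; measured by: formaldehyde fixation, Hoechst nuclear stain, 10x automated fluorescence imaging; read-out: nuclear-to-cytoplasmic GR-EGFP distribution per well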

[1] = measured here: cell count per field, at 20 µM
[2] = measured here: cytoplasmic GR-EGFP intensity, at 20 µM, stronger effect = higher value
[3] = measured here: nuclear GR-EGFP intensity, at 20 µM, stronger effect = lower value
[4] = measured here: cell count per field, at 50 µM
[5] = measured here: cytoplasmic GR-EGFP intensity, at 50 µM, stronger effect = higher value
[6] = measured here: nuclear GR-EGFP intensity, at 50 µM, stronger effect = lower value

SMILES | z-score (at 20 µM, stronger effect = lower value) | z-score [1] | z-score [2] | z-score [3] | z-score (at 50 µM, stronger effect = lower value) | z-score [4] | z-score [5] | z-score [6]
CCC(C)n1c(O)c(/C=N/Nc2nc3c(c(=O)n(C)c(=O)n3C)n2C)c(=O)[nH]c1=S (stereo not given) | -0.95 (inactive) | 0.937 | -0.21 | -0.129 | – | – | – | –
O=C1NC(=O)N(c2ccc(F)cc2)C(=O)/C1=C/c1ccc2c(c1)CCCN2Cc1ccccc1 | -0.735 (inactive) | -0.42 | 4.11 | 0.344 | – | – | – | –
CCCC[N+]1(C)C2CC(OC(=O)C(CO)c3ccccc3)CC1C1OC12 (stereo not given) | -0.526 (inactive) | 0.258 | -0.759 | 0.0484 | – | – | – | –
Cc1cccc(N2C(=O)NC(=O)/C(=C\c3cnn(-c4ccccc4)c3)C2=O)c1 | 0.124 (inactive) | -0.649 | -0.166 | 0.444 | – | – | – | –
CCN(CC)C(=O)c1ccc(NC(=O)c2cc(-n3cnnc3)ccc2Cl)cc1 | – | – | – | – | 1.07 (inactive) | -0.204 | -0.239 | 0.487
OC1/C(=C/c2ccc(C(F)(F)F)cc2)N2CCC1CC2 (stereo not given) | -1.47 (inactive) | 0.879 | -0.265 | -0.69 | – | – | – | –
O=C1NC(=O)N(c2ccccc2)C(=O)/C1=C/c1ccc([N+](=O)[O-])s1 | -5.82 (active) | 0.268 | 2.42 | -2.58 | – | – | – | –
COc1ccc(NC(=O)c2cn(CCC#N)nc2-c2ccc([N+](=O)[O-])cc2)cc1 | -0.74 (inactive) | 0.149 | -0.33 | -0.871 | – | – | – | –
Cc1ccccc1N1C(=O)NC(=O)/C(=C\c2cc(C)n(C)c2C)C1=O | -0.127 (inactive) | 0.901 | -0.306 | -0.135 | – | – | – | –
c1cc2c(cc1CCNC1CCCCCC1)OCO2 | – | – | – | – | 1.01 (inactive) | 0.684 | -0.246 | 0.379
Cc1cc(C=C2C(=O)NC(=O)NC2=O)c(C)n1-c1ccncc1 | 1.16 (inactive) | -1.04 | -0.229 | 0.621 | – | – | – | –
COc1cccc(N2C(=O)NC(=O)/C(=C\c3ccc([N+](=O)[O-])s3)C2=O)c1 | -6.53 (active) | -0.425 | 2.64 | -2.61 | – | – | – | –
Cc1c(C(=O)O)cccc1-n1c(C)cc(/C=C2\C(=O)NC(=O)N(c3ccc4c(c3)OCO4)C2=O)c1C | -0.66 (inactive) | 0.519 | -0.101 | -0.113 | – | – | – | –
CN(C)CC1Oc2ccccc2OC1(O)c1ccccc1 (stereo not given) | -6.23 (active) | 1.09 | 1.79 | -2.55 | – | – | – | –
CC(c1ccccc1)(c1ccccc1)c1ccncc1 | -0.152 (inactive) | -0.267 | -0.379 | -0.628 | – | – | – | –
